Bioassay records from PubChem BioAssay.
PolyA inhibitor: polyadenylation inhibitors in yeast reporter cells, primary screen, luminescence, S. cerevisiae. activity score, % at 12 µM. 0.02% of 300,000 active. S. cerevisiae SKY197-pL101 polyadenylation reporter, beta-gal luminescence; efflux-impaired pdr1/pdr3 knockout yeast; score 100 = 6 SD above DMSO;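 active means lowest replicate activity score at least 50, where 100 means six control SD above control mean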;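 further: yeast exposed to compound for 9 h at 30 °C; higher score means more reporter readthrough which indicates perturbed polyadenylation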
NALP1 yeast inh: NALP1 inflammasome inhibitors in reconstituted yeast, colorimetric, S. cerevisiae, triplicate retest | S. cerevisiae NALP1/ASC/caspase-1 growth, X-gal OD620, 72 h | inhibition, % at 10 µM | 0.61% of 280,000 active; in the data active means inhibition mostly above about 24%, no sharp cut-off; inactive means mostly below about 32%
VIM-2 inh: VIM-2 metallo-beta-lactamase inhibitors, primary screen, biochemical, epi-absorbance readout, Pseudomonas aeruginosa enzyme; 0.89% of 290,000 active; inhibition, % at 5.6 µM; AID 1527, 2009; purified VIM-2, nitrocefin hydrolysis, epi-absorbance fluorescence;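 active means inhibition above the mean of all tested compounds plus 3 SD, cutoff set per screening run, cut at about 7.5% in these data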;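 further: red hydrolysis product quenches plate fluorescence so inhibitors raise well fluorescence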
IMP-1 inh: IMP-1 metallo-beta-lactamase inhibitors, primary screen, biochemical, epi-absorbance readout, Pseudomonas aeruginosa enzyme | purified IMP-1, nitrocefin hydrolysis, epi-absorbance fluorescence | inhibition, % at 5.6 µM | 0.45% of 290,000 active | metallo-beta-lactamase IMP-1 (Pseudomonas aeruginosa);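 active means inhibition above the mean plus 3 SD of all compounds in the same screening run, cut at about 4.5% in these data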
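System – purified recombinant IMP-1 beta-lactamase · Input – IMP-1 dispensed at 0.2 nM · Timing – 15 min preincubation plus 25 min reaction at 25 °C · Signal – Epi-absorbance fluorescence, 480 nm excitation, 530 nm emission · Measure – percent IMP-1 inhibition derived from blank-referenced optical density · Controls – Enzyme-plus-DMSO low control, enzyme-free DMSO high control · Replication – singlicate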
Mot1-301 SUMO: yeast Mot1-301 growth rescue at high temperature, primary screen, SUMOylation pathway inhibitor project, S. cerevisiae, ATP luminescence, 38.5C | S. cerevisiae Mot1-301 growth rescue; percent above DMSO median, 100 means doubled | growth rescue, % at 18.8 µM | 1% of 320,000 active;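 active means every valid replicate shows activation above 250% relative to neutral control wells; inactive means the rest, any valid replicate at or below 250%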
NLRP3 yeast inh: NALP3 inflammasome inhibitors in reconstituted yeast, primary screen, luminescence, uHTS; Yeast reconstituted NLRP3/ASC/caspase-1, beta-gal luminescence, 24 h; inhibition, % at 10 µM; 0.39% of 330,000 active;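 active means inhibition of 50% or more; inactive means inhibition below 50%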
Mot1 SUMO dose: growth restoration of Mot1-301 yeast on galactose, dose response, SUMO pathway inhibitor project, whole organism, S. cerevisiae, ATP luminescence, cherry-picked samples | growth activity, percent, % at 42 µM | shares compounds with Mot1-301 SUMO | 2,300 tested, under 10 active | AID 493004, 2010 | S. cerevisiae Mot1-301 galactose growth, 24 h; -100 = growth of slx-deleted rescue strain;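 active means Signal drops as the depositor expects, and the fitted half-maximal dose is no more than ten times the top valid tested dose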;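 further: more negative values mean stronger growth rescue toward the control strain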
Hits are given with their value; n = inactive; x = no result shown; + = active, no number. A selection: hits, their analogues and other compounds. The true share with any hit is near 2.9%.

SMILES	PolyA inhibitor	NALP1 yeast inh	VIM-2 inh	IMP-1 inh	Mot1-301 SUMO	NLRP3 yeast inh	Mot1 SUMO dose
CCOC(=O)N1CCN(S(=O)(=O)c2ccc(C)c(C)c2)CC1	n	n	n	n	388.4	n	n
CC(C)N(C(=O)/C=C/c1cccc([N+](=O)[O-])c1)C(C)C	n	n	n	n	n	n	x
O=C1c2cc(N3CCCC3)c([N+](=O)[O-])cc2C(=O)N1c1ccccc1	n	n	n	n	377	n	n
CCOC(=O)Cc1csc(NC(=O)Cc2ccc(Cl)cc2)n1	n	n	n	n	n	n	x
O=C(O)c1ccc(COc2c(F)c(F)cc(F)c2F)cc1	n	n	n	n	+	n	n
COc1ccc2c(COC(=O)[C@@H]3CCCN3S(=O)(=O)c3ccc(Cl)cc3)cc(=O)oc2c1	x	x	x	x	x	n	x
CSc1ccc(Cl)c(C(=O)Nc2ccc(N3CCOCC3)cc2)c1	n	n	n	n	+	n	n
COc1cc(-c2ccccc2)nc(N)n1	n	n	n	n	n	n	x
Cc1ccnc(NC(=O)CC(c2ccccc2)c2ccccc2)n1	n	n	n	n	432	n	n
CC(C)(C)C(=O)Nc1ccc(C(=O)CN2C(=O)NC3(CCOc4ccccc43)C2=O)cc1 (stereo unspecified)	x	x	x	x	n	n	x
Cc1ccccc1C(=O)NN(C)c1nc2ccccc2nc1C(F)(F)F	n	n	n	n	+	n	n
Cn1c(SCc2cccc(Br)c2)nnc1-c1ccncc1	n	n	n	n	n	n	x
COc1cccc(/C=N/Nc2nn3cnnc3c3ccccc23)c1O	n	n	n	n	x	n	x
O=C(COC(=O)C1CC(=O)N(Cc2ccccc2)C1)Nc1ccccc1F (stereo unspecified)	n	n	n	n	544	n	n
CC(c1ccccn1)N(CCN(C)C)C(=S)Nc1cccc(F)c1 (stereo unspecified)	n	n	n	n	436	n	n
COc1ccc(NC2CCCN(C(=O)C3(C)CCCCC3)C2)cc1 (stereo unspecified)	n	n	n	n	n	n	x
CC(C)CN(C(=O)COC(=O)Cc1cccc2ccccc12)c1c(N)n(Cc2ccccc2)c(=O)[nH]c1=O	n	x	x	x	n	n	x
c1ccc2[nH]c(CSc3nccs3)nc2c1	n	n	n	n	371	n	n
CCCC(=O)NC(C)c1nc2ccccc2[nH]1 (stereo unspecified)	n	n	n	n	595	n	n
CC1Cc2ccccc2N1C(=O)Cn1c(=O)cc(O)c2ccccc21 (stereo unspecified)	n	n	n	n	636	n	n
O=C(Nc1ccc(Br)cc1F)c1sccc1-n1cccc1	n	n	n	n	n	n	x
CN1/C(=C\C(=O)COC(=O)c2ccc([N+](=O)[O-])o2)C(C)(C)c2ccccc21	n	n	n	n	428.2	n	n
CC(C)c1ccc(NC(=O)COc2nnc(-c3cccs3)c(-c3cccs3)n2)cc1	n	n	n	n	810	n	n
COc1ccc(C(C(=O)NC2CCCC2)N(CCO)C(=O)Cn2nnc(-c3ccc(C)o3)n2)cc1OC (stereo unspecified)	n	n	n	n	n	n	x
CS(=O)(=O)N(CCc1ccccc1)CC(=O)NCc1cccnc1	n	n	n	n	854	n	n
COc1ccc(Cl)cc1NC(=O)C1CCCN(c2cc(C)nc3ncnn23)C1 (stereo unspecified)	n	n	n	n	733	n	n
O=C(COC(=O)c1ccc(Br)o1)NCc1ccccc1Cl	x	x	x	x	n	n	x
COc1ccc(S(=O)(=O)Nc2c(C(=O)O)[nH]c3ccc(OC)cc23)cc1	n	n	n	n	n	n	x
Cc1ccc(NC(=S)N2CCN(Cc3ccc4c(c3)OCO4)CC2)c(C)c1	n	x	n	n	378.3	n	n
